# Bioassay records as filed in PubChem.
# Rows were chosen to be rich in hits. Some 3.7% of all compounds tested hit in one or more screens of this group.
# MT stabilizer: microtubule stabilizers in HeLa cells. HeLa tubulin immunostaining HCS, 24 h; share of cells brighter than vehicle mean+2SD. % tubulin-high responders, % at 10 µM. 200,000 compounds, 0.83% hits;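 active = plate Z-score above 3 for both tubulin-high and condensed-nucleus cell shares, with cell loss under 80%, at 10 µM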;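 also: anti alpha tubulin signal scored within the nucleus-defined area of each cell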
# KCC2 mod: modulators of human KCC2 chloride dependent transport; Q9H2X9; KCC2 cells, thallium flux FluoZin-2 fluorescence; B-score of Tl+ flux slope (higher = more flux/activation; lower = inhibition) at 10 µM; 190,000 compounds, 2.2% hits; AID 1456;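 active = thallium flux slope and its plate-corrected score both differing from the plate sample mean at a set confidence after two filtering rounds, in either direction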;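 also: slope of fluorescence scaled to starting intensity during 10 to 20 s after thallium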
# Target sequence (Q9H2X9 whole entry, looked up): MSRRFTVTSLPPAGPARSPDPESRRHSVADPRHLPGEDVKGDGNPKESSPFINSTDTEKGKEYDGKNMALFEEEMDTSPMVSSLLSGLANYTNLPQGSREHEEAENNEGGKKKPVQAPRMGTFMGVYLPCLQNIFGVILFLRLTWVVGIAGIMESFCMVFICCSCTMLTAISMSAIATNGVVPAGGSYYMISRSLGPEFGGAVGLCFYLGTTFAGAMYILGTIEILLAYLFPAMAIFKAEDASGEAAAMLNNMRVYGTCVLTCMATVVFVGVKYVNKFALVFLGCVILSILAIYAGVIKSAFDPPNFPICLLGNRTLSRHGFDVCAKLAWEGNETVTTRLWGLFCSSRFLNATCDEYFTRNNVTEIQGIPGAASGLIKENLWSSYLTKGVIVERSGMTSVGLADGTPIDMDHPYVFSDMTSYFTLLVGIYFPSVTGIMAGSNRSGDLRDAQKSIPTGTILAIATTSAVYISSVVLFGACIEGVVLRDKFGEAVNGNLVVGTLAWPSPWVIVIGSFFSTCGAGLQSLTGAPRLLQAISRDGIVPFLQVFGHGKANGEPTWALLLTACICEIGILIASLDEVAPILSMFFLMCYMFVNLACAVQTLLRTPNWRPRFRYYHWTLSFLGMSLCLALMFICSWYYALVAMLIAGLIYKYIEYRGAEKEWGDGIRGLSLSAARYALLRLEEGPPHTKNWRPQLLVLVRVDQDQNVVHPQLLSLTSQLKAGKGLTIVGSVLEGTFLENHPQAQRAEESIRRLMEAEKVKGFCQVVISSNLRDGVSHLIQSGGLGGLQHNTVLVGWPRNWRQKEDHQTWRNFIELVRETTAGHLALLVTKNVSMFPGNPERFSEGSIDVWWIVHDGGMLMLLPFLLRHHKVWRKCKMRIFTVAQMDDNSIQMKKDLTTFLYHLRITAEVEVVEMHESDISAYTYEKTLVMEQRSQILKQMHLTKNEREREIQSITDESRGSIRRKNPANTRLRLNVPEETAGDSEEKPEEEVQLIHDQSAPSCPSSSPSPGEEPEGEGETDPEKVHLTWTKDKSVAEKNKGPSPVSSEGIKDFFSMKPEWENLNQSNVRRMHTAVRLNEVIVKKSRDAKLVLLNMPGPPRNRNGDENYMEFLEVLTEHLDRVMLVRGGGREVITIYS
# bCat nuc transl: beta-catenin nuclear translocation modulation; HeLa beta-catenin nuclear translocation, immunofluorescence imaging; nuclear translocation activity, % at 5 µM; 190,000 compounds, 0.3% hits;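 active = nuclear translocation activity above 50% at 5 µM, with a well cell count of 50 or more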;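 also: per-cell ratio of nuclear to cytoplasmic median beta-catenin stain intensity; plate controls were DMSO negative control for no effect and GSK-3 inhibitor IX positive control for full effect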
#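 Test system: human HeLa cells, native beta-catenin. Compound dosing: 5 µM primary single dose, 0.1% DMSO, 0.02–20 µM confirmation series. Incubation: compound exposure 24 h at 37°C. Detection: beta-catenin immunostaining with DAPI counterstain, 20x imaging, 6 fields/well. Read-out basis: Nuclear/cytoplasmic beta-catenin signal ratio, % activation.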
# Redox H2O2 prof: compounds producing H2O2 with reducing agent – biochemical, NIH compound library profiling, artefact control for MLSCN library redox annotation, primary screen; 200,000 compounds, 0.03% hits; activation, % at 10 µM; DTT-dependent redox cycling H2O2, phenol red/HRP absorbance; 100% = 100 µM peroxide control, 0% = buffer;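 active = activation of at least 50% relative to the plate's high and low controls in the primary single-dose screen; inactive = activation below 50%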;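 also: compound incubated with DTT at 0.8 mM final as the reducing agent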
# ROMK mod: human ROMK K+ channel modulation, primary screen; 130,000 compounds, 2% hits; B-score at 10 µM; AID 1918; Tet-inducible ROMK, thallium flux fluorescence; actives lie on both sides; P48048;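 active = signal ratio slope over the read window, or its plate-corrected B-score, at least 3 SD from the plate mean, either direction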;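 also: B-score of the F/F0 ratio slope over 7 to 12 s after thallium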
# Redox H2O2 DR: redox cycling H2O2 generation, confirmed. AID 1234. shares compounds with Redox H2O2 prof. 60 compounds, 40% hits. EC50, µM. DTT-dependent redox cycling H2O2, phenol red-HRP absorbance;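 active = EC50 under a set limit for hydrogen peroxide production with the reducing agent DTT present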
# Numbers without * were called inactive; x = no result shown.
SMILES,MT stabilizer,KCC2 mod,bCat nuc transl,Redox H2O2 prof,ROMK mod,Redox H2O2 DR
CC(C)OC(=O)CSc1nnc(CNc2ccc(Cl)cc2)n1Cc1ccccc1,2,x,0,1,x,x
Nc1cc2nsnc2cc1Br,2,-0.014,0,362*,0.0034,>50
O=C(/C=C/NNC(=O)c1ccccc1)c1ccc(Br)cc1,3,8.8*,x,1,x,x
O=C(O)c1cccc(Oc2ccc([N+](=O)[O-])cc2)c1,2,0.12,-1,0,0.62,x
Cc1nn(-c2ccccc2)nc1C(=O)Oc1cc(C(F)(F)F)nn1-c1ccccc1,x,0.054,1,x,x,x
Cc1ccccc1-n1c(O)c(/C=C/C=Nc2ccccc2)c(=O)[nH]c1=O,3,-1.1,12,0,x,x
CCOc1ccccc1CN(Cc1ccco1)S(=O)(=O)c1ccc(-n2cnnn2)c(OC)c1,41*,-1.4,-1,0,x,x
CCCc1nc2c(=O)n(C)c(=O)nc-2n(C)n1,20*,x,3,128*,x,1.5*
Cc1sc2ncnc(SCC(=O)NC(C)(C)C)c2c1C,2,0.42,2,0,x,x
COc1ccc(CCc2nnc(CCC(=O)NCc3cc(C(C)C)no3)o2)cc1,0,0.77,0,2,0.035,x
Cc1ccc(S(=O)(=O)/N=C2/C=C(Sc3ncn[nH]3)C(=O)c3ccccc32)cc1,2,-0.95,-1,120*,x,12*
Cc1[nH]n2c(=O)cc(C(C)(C)C)nc2c1-c1ccccc1,4,x,1,0,1.4,x
CCCCn1c(NC(=O)c2ccccc2Cl)c(C#N)c2nc3ccccc3nc21,8,1.2,0,311*,x,>50
Cc1ccc(-n2c(O)c(/C=C3/C(c4ccccc4)=Nc4ccccc43)c(=O)[nH]c2=O)cc1,18*,-1.7,0,0,x,x
O=C(COC(=O)c1ccccc1OCc1ccccc1Cl)NC1CC1,2,0.18,1,88*,x,>50
Cc1cc(C)cc(OCC(=O)OCC(=O)Nc2c(C)n(C)n(-c3ccccc3)c2=O)c1,6,-0.071,-2,-1,2.7,x
C=CCn1c(Cc2ccc(OC)cc2)nnc1SCC(=O)NCCc1ccccc1,2,-2,1,109*,x,>50
CCN(CC)c1ccc(NC(=O)c2cccc(OC)c2)c(C)c1,53*,0.87,x,2,x,x
CC(C)c1ccc(S(=O)(=O)/N=C2/C=C(Sc3ncn[nH]3)C(=O)c3ccccc32)cc1,4,1.7,0,93*,-2.6*,13*
COc1cc(S(=O)(=O)n2c(C)nc3ccccc32)ccc1F,28*,2.1,x,1,-1.3,x
COc1cc(CCN2C(=O)c3cccc4cccc(c34)C2=O)c(S(=O)(=O)NCCCO)cc1OC,3,x,0,0,-0.0018,x
O=C(NCc1ccc(Cl)cc1)c1ccc(N2CCCC2=O)cc1,2,1.1,1,0,0.51,x
CCCn1c(SCC(=O)Nc2cccc(S(=O)(=O)N(C)C)c2)nc2ccccc2c1=O,x,3.6,-1,x,x,x
CC(Sc1ncc(C(F)(F)F)cc1Cl)C(=O)NCC1CCCO1 (configuration not stated),2,0.51,-2,0,0.41,x
O=C(N/N=C/c1ccc2c(c1)OCO2)c1sc2cccc(Cl)c2c1Cl,22*,0.48,2,-5,x,x
SMILES,MT stabilizer,KCC2 mod,bCat nuc transl,Redox H2O2 prof,ROMK mod,Redox H2O2 DR
COc1cccc(NC(=O)C(OC(=O)c2ccc([N+](=O)[O-])o2)c2ccccc2)c1 (configuration not stated),2,-0.066,x,92*,x,>50
O=S(=O)(c1ccc(Cl)cc1)c1snnc1-c1ccccc1,17*,-0.055,x,0,0.0033,x
Cc1onc(-c2ccccc2Cl)c1C(=O)Nc1ccc(F)c(F)c1,4,x,-1,0,0.052,x
Cn1ccnc1C(=O)c1cc(SCC(=O)NCc2ccccc2)nc2ccccc12,16*,-1.4,-2,-1,x,x
O=C(O)c1ccccc1/C=N/NC(=S)NCc1ccccc1,x,0.84,-2,x,x,x
Cc1cc(NC(=O)CSc2nnc(-c3ccccc3)c(-c3ccccc3)n2)no1,22*,0.043,2,0,0.66,x
CC(=NCCc1c(C)[nH]c2ccc(OC(F)(F)F)cc12)C1=C(O)CC(c2ccccc2)CC1=O (configuration not stated),13*,-0.43,2,0,0.052,x
Cc1ccc(C)c(S(=O)(=O)Nc2cc(SCC(=O)O)c(O)c3ccccc23)c1,5,-0.039,-2,101*,0.12,>50
Cc1ccc(C(=O)Oc2cc(C)n(C)c(=O)c2)cc1,3,x,-2,-7,x,x
Cc1ccc(/C=C(\C#N)C(=O)NC(C)C)o1,2,-0.34,-2,-2,0.022,x
O=C1C=C(N(CCO)Cc2ccccc2)c2ccccc2C1=O,2,-1.2,-1,129*,-0.71,3.1*
CC(=O)Nc1ccc(S(=O)(=O)N2CCN(Cc3ccncc3)CC2)cc1,5,1.5,-1,-1,0.9,x
CC(C)c1ccccc1NC(=O)C1CN(S(=O)(=O)c2ccccc2)CCN1S(=O)(=O)c1ccccc1 (configuration not stated),4,-2.3,0,0,-0.84,x
O=C1NC2(CCCCC2)C(=O)N1Cc1ccc([N+](=O)[O-])cc1,5,-0.024,x,x,x,x
O=C(COC(=O)c1ccc([N+](=O)[O-])s1)Nc1ncc(C(F)(F)F)cc1Cl,4,0.39,5,86*,x,>50
Cc1ccc(-c2csc3nc[nH]c(=S)c23)cc1C,6,43*,1,1,x,x
O=C1C(Nc2ccccc2)=C/C(=N/S(=O)(=O)c2cccs2)c2ccccc21,30,0.38,0,102*,-0.01,>50
O=C(NC(=S)Nc1cccc(Cl)c1N1CCCCC1)c1cccs1,26*,1.9,0,-1,0.61,x
C/[N+]([O-])=C\c1coc2ccccc2c1=O,1,0.29,x,0,-0.18,x
CC(C)Oc1ccccc1C1CC(=O)Nc2cc3c(cc21)OCO3 (configuration not stated),21*,x,-2,0,0.11,x
CCOC(=O)c1c2c(n(C)c1COC)C(=O)C(=O)c1ccc(Br)cc1-2,3,-0.16,x,343*,-0.49,>50
Cc1ccc(-n2nc(-c3ccc(OC(F)(F)F)cc3)cc2N)cc1C,x,-0.021,-5,x,x,x
OCC1(CCc2ccccc2)CCN(Cc2cc(Cl)ccc2O)CC1,3,-0.56,0,0,-0.37,x
O=C(Nc1cnccn1)Nc1ccc(Cl)cc1Cl,5,0.46,2,0,0.11,x
COc1cc(C(=O)NCCOc2cc(C)cc(C)c2)c(Br)c(OC)c1OC,44*,-0.68,4,-9,x,x
CCc1ccc(NC(=O)COc2ccc(F)cc2C(=O)c2cnn(-c3ccccc3)c2)cc1,20*,0.1,0,2,x,x
